Bioassay records deposited in PubChem by several laboratories.
Neddylation inh – inhibitors of cullin neddylation, primary screen, biochemical, TR-FRET, uHTS, NAE and Ubc12; NEDD8-conjugating enzyme Ubc12 (Homo sapiens) + NEDD8-activating enzyme E1 regulatory …; inhibition, % at 25 µM; actives 0.58% (n = 360,000); AID 651699, 2012; in the data active = inhibition above about 36%
Efflux pump mplx – inhibitors of Candida efflux pumps in yeast, primary screen, S. cerevisiae, Nile Red, multiplex; inhibition, % at 10 µM; actives 0.44% (n = 330,000); S. cerevisiae Candida pump triplex;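 active = plate passing quality check with inhibition over a set limit, or well fluorescence over plate mean plus 4 SD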;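 also: Nile Red retained in pooled yeast measured as flow cytometry median fluorescence; 0% = buffer negative control and 100% = Enniatin B positive control; higher means more Nile Red kept so more efflux inhibition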
DSG3 Ab inh – inhibitors of pemphigus antibody binding to DSG3, primary screen, biochemical, bead-based, flow cytometry, scFv-GFP | Desmoglein-3 (Homo sapiens), P32926 | DSG3-coupled beads, scFv-anti-DSG3-GFP binding; stronger effect = lower value | binding (percent of control), % at 10 µM | actives 0.48% (n = 310,000) | AID 588358, 2011;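 active = binding more than 3 SD below its plate's average and above zero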;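 also: hits lower antibody fragment binding to DSG3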
Arrestin-AP2 inh – inhibitors of beta-arrestin/AP2 binding, primary screen, biochemical, GPCR trafficking, flow cytometry. inhibition, % at 10 µM. AID 504490, 2011. FITC-arrestin peptide / GST-AP2 beads; AP2 beta2 appendage carries R879A mutation. actives 0.31% (n = 340,000);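 active = inhibition above a set limit, near 3 SD of compounds lacking own fluorescence, cut at about 54% in these data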;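 also: plate controls were DMSO wells for no effect and 5 µM unlabelled arrestin peptide for full effect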
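System: GST-AP2 R879A glutathione beads. Medium: PBS with 0.05% Tween 20 and 0.1% BSA. Also added: FITC-arrestin peptide, 50 nM. Incubation: 12 min plus 1 h, RT. Measured by: high-throughput flow cytometry of beads, ex 488, em 535 nm. Evaluation: percent drop in bead-associated FITC signal.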
Arr-AP2 CP1 – inhibitors of arrestin peptide binding to AP2, confirmation, biochemical, cherry pick 1, flow cytometry beads | shares compounds with Arrestin-AP2 inh | AID 504908, 2011 | actives 2% (n = 1,300) | inhibition, % at 10 µM | GST-AP2 beads, FITC arrestin peptide binding; GST-fused beta2-adaptin appendage, R879A mutant;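 active = inhibition above a set limit, roughly 3 SD of non-fluorescent compound noise, cut at about 38% in these data; inactive = inhibition at or below that limit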;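 also: loss of bead fluorescence from 50 nM FITC arrestin peptide bound to appendage; 0% = negative control wells and 100% = excess unlabelled arrestin peptide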
GST-FITC bead – GST-fluorescein capture on glutathione beads, confirmation, artefact control for arrestin-AP2 inhibitor project, biochemical, cherry pick 1, flow cytometry; AID 588338, 2011; GST-fluorescein binding to GSH beads, fluorescence, counter-screen; actives 2% (n = 1,300); shares compounds with Arrestin-AP2 inh; inhibition, % at 10 µM;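 active = inhibition above 50%, about 3 SD of the inhibition seen with non-fluorescent compounds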;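 also: fluorescein maleimide labelled GST captured on 4 micron glutathione beads; higher means more loss of bead fluorescence from quenching or blocked binding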
* hit, by the source's call; / = no result shown. Most compounds without a hit are left out; they make up all but 1.7% or so of the library.

SMILES	Neddylation inh	Efflux pump mplx	DSG3 Ab inh	Arrestin-AP2 inh	Arr-AP2 CP1	GST-FITC bead
CCCCSc1ncnc2[nH]ncc12	-6	0	108	64*	16	-5
O=C(CCCCCNC(=O)c1ccccc1)N/N=C/c1ccc(O)cc1O	13	0	113	60*	-4	5
CCOc1ccc(/C=C2\CCC(C3CCCC3)C2=O)cc1OC (centres undefined)	-2	0	94	59*	12	-3
CC(=O)N1CCN(c2ccc(NC(=O)c3ccccc3)cc2)CC1	1	0	115	-8	/	/
Cc1ccc(C2=C(c3ccc([N+](=O)[O-])cc3)C(=O)OC2)cc1C	-42	0	97	54*	-5	0
CCCNC(=O)COC(=O)c1cc(C)nc2ccccc12	4	0	104	12	/	/
CCNC(=O)C(=O)NCc1ccncc1	0	0	107	62*	4	-1
Cc1ccc(Cc2ccc(C(=O)NNC(N)=S)o2)cc1	1	0	97	59*	-8	-2
CC(=O)N1CCN(C(=O)CCC(=O)O)CC1	5	0	99	14	/	/
CSc1nc2c(c(=O)n1Cc1ccccc1)SC(C)C2 (centres undefined)	-14	0	98	56*	-5	-2
O=C(Cc1ccccc1)NCC(=O)N1CCC2(CC1)NCCc1[nH]cnc12	6	0	106	22	/	/
COCCNC(=O)Cn1cc(/C=C(\C#N)C(=O)NC2CC2)c2ccccc21	-6	0	96	11	/	/
Cc1ccc(S(=O)(=O)NCCC(=O)N2CCCCCCC2)cc1C	13	0	100	5	/	/
CC(C)(C)c1ccc(C(=O)NCC(=O)NNC(=O)c2ccccc2O)cc1	35	0	104	77*	-9	4
CCn1cc(CNC(=O)CSc2nc(-c3ccc(OC)c(OC)c3)cc(C(F)(F)F)n2)c(C)n1	/	0	102	6	/	/
CC(C)CN(C(=O)COC(=O)c1nc(Cl)ccc1Cl)c1c(N)n(Cc2ccccc2)c(=O)[nH]c1=O	5	0	113	0	/	/
CCCCC(C(=O)NC1CCCC1)N(Cc1ccccc1)C(=O)c1snc(C(N)=O)c1N (centres undefined)	22	1	103	23	/	/
CCCN(CCC)S(=O)(=O)c1cccc(-c2csc(C)n2)c1	-1	0	93	-6	/	/
COc1ccccc1C(=O)Nc1ccc(Oc2ncnc3sc(-c4ccccc4)cc23)cc1	-127	0	97	-3	/	/
COc1ccc(N2C(=O)CSC2c2ccc3c(c2)OCO3)c(OC)c1 (centres undefined)	-3	0	103	25	/	/
NC(=O)NCC(c1ccccc1)C1CCCCC1 (centres undefined)	3	0	115	61*	-7	-2
Nc1ccccc1C(=O)NN=Cc1cccnc1	-6	/	/	/	/	/
CCOC(=O)C1=C(COC(=O)C(CC)Oc2ccccc2)NC(=O)NC1C (centres undefined)	4	0	94	-9	-9	-6
CCn1c(COC(=O)CNC(=O)c2ccccc2)nc2cc(S(=O)(=O)N(C)C)ccc21	7	0	93	-5	/	/
CS(=O)(=O)c1ccc(C(=O)OCC(=O)NC(=O)C2CCCCC2)cc1[N+](=O)[O-]	-10	0	97	2	/	/
CC1(OC(=O)C2CCCC2)C(=O)C=C2C=C(c3ccsc3)N(C(CO)CO)C=C2C1=O (centres undefined)	-16	0	96	12	/	/
CCOC(=O)c1ccc(N/C=C/C(=O)c2ccc(OC)c(OC)c2)cc1	-313	0	93	-3	/	/
